# Residues, ends and D or L forms follow the SMILES beside them.
# How the values were obtained:
# HCMV protease = settings: substrate hydrolysis, literature data; cited from earlier work
# [1] = target: T1, HCMV A143T/A144T protease mutant (Human cytomegalovirus, UniProt P16753, A143T/A144T); experiment: Esterase activity toward p-nitrophenol; assay type: biochemical; settings: for hydrolysis by HCMV protease (in words): up to 10 min at 30 °C
# T1 sequence (P16753 1-256 A143T/A144T limits assumed): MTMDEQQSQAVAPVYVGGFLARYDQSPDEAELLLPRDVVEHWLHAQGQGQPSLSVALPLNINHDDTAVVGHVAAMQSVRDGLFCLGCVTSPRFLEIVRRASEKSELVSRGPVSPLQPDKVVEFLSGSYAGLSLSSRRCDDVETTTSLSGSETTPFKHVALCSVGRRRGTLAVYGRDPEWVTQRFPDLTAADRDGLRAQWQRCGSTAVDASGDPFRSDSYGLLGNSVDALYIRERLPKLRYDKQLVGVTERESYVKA
# In short: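 Catalytic-domain His-tagged A143T/A144T mutant, expressed in E. coli BL21(DE3) and Ni-NTA purified, 10 μg/mL, preincubated 3 min in 100 mM phosphate pH 7.4 with 0.5 M Na2SO4 and 10% glycerol. Boc-Xaa-ONp (50 μM) then added at 30 °C for up to 10 min. p-Nitrophenol release read at 405 nm every 30 s. Boc-Ala-ONp kinetics run in 50 mM Tris pH 7.4.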
# [2] = Solubility of the model ester; assay type: physicochemical
# [3] = substrate hydrolysis, 10 μg/mL protease, 50 mM Tris buffer (pH 7.4)
compound,measurement,setting,value
N-Ac-Tbg-Tbg-Asn(NMe2)-Ala-AMC,Km,HCMV protease,13.2 µM
same,kcat,HCMV protease,0.035 ^b s^–1
CC(C)[C@H](NC(=O)OC(C)(C)C)C(=O)Oc1ccc([N+](=O)[O-])cc1 [Boc-L-Val-ONp],hydrolysis by HCMV protease (in words),"[1]; 50 μM ester, 10 μg/mL protease",not hydrolyzed
CC(C)(C)OC(=O)N[C@@H](CCC(N)=O)C(=O)Oc1ccc([N+](=O)[O-])cc1 [Boc-L-Gln-ONp],hydrolysis by HCMV protease (in words),"[1]; 50 μM ester, 10 μg/mL protease",not hydrolyzed
CCC(C)C(NC(=O)OC(C)(C)C)C(=O)Oc1ccc([N+](=O)[O-])cc1 [Boc-L-Ile-ONp],hydrolysis by HCMV protease (in words),"[1]; 50 μM ester, 10 μg/mL protease",not hydrolyzed
CC(C)(C)OC(=O)NCC(=O)NCC(=O)Oc1ccc([N+](=O)[O-])cc1 [Boc-L-Gly-L-Gly-ONp] (HELM PEPTIDE1{[CC(C)(C)OC(=O)[*:2]].G.G.[O=[N+]([O-])c1ccc(O[*:1])cc1]}$$$$V2.0),hydrolysis by HCMV protease (in words),"[1]; 50 μM ester, 10 μg/mL protease",slower than that of Boc-L-Gly-ONp
C[C@H](NC(=O)OC(C)(C)C)C(=O)Oc1ccc([N+](=O)[O-])cc1 [Boc-L-Ala-ONp],specific activity relative to Boc-L-Gly-ONp and Boc-L-Phe-ONp (higher),"[1]; 50 μM ester, 10 μg/mL protease",~5 fold
same,specific activity,"[1]; 50 μM ester, 10 μg/mL protease, 30 °C",190 nmol/min/mg protein
same,affinity relative to N-Ac-Tbg-Tbg-Asn(NMe2)-Ala-AMC (less),[1]; comparison of Km values,about 10 fold
same,turnover rate (kcat) relative to the peptide compound (faster),[1]; comparison of kcat values,10 fold
same,Km,[1]; [3],163 µM
same,kcat,[1]; [3],0.397 s^–1
same,solubility (in words),[2],low solubility
CC(C)CC(NC(=O)OC(C)(C)C)C(=O)Oc1ccc([N+](=O)[O-])cc1 [Boc-L-Leu-ONp],hydrolysis by HCMV protease (in words),"[1]; 50 μM ester, 10 μg/mL protease",not hydrolyzed
